pIC50: −log10 of the molar value. The source made the active and inactive calls. The rule behind the calls is not given here.

One test relates to L02. Kind of test: Antiproliferative activity against human L-O2 cells assessed as reduction in cell viability incubated for 48 hrs by MTT assay. Type of test: cell-based. The settings on record: L02, 48 h. The procedure, abridged: (§1)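 Cells seeded at 5 × 10³ per well, incubated overnight, then exposed to a range of compound concentrations for 48 h. MTT added for 4 h, medium replaced with DMSO, absorbance read at 570 nm. MCF-7, L-O2 grown in DMEM; MCF-10A, MCF-7/ADR in RPMI 1640. Three independent runs.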
On the technique in general: Tetrazolium dyes change colour on reduction, which living cells bring about.

A short description of test [1]: Antiproliferative activity against human MCF7/ADR cells assessed as reduction in cell viability incubated for 48 hrs by MTT assay. Type of test: functional, cell-based. To be noted: MCF7, 48 h. In short, it runs like this:
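Cells seeded at 5 × 10³ per well, incubated overnight, then exposed to a range of compound concentrations for 48 h. MTT added for 4 h, medium replaced with DMSO, absorbance read at 570 nm. Three independent runs.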

The test system of another test is MCF-10A. Put plainly: Antiproliferative activity against human MCF-10A cells assessed as reduction in cell viability incubated for 48 hrs by MTT assay. The format is cell-based. The procedure, abridged:
as §1

The test system of test [2] is MCF7. Put plainly: Antiproliferative activity against human MCF7 cells assessed as reduction in cell viability incubated for 48 hrs by MTT assay. Type of test: functional, cell-based. The settings on record: MCF7, 48 h. The procedure, abridged:
as §1

For test [3], the system named is MCF7. Kind of test: Antitumor activity against human MCF7 cells xenografted in BALB/c nude mouse assessed as decrease in tumor weight at 20 mg/kg, iv administered every 2 days for 21 days and measured every 2 days. Also noted: scale not given: the % may be the effect or the level left. The settings on record: time 21 day. Type of test: functional. In short, it runs like this: (§2)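 MCF-7 cells (6 × 10⁶) injected subcutaneously into right flank of BALB/c nude mice; after 7 days animals randomized, eight per group. Dosing iv every 2 days for 21 days, vehicle 10% DMSO/5% Tween 80/85% saline. Tumor size and body weight recorded every 2 days; tumors excised and weighed at sacrifice.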
For orientation: Xenograft models place foreign cells or tissue in a host animal.

The next test has as its target Tubulin (Homo sapiens) (UniProt P68371+Q9H4B7+P0DPH7+P68366+Q13509+Q71U36+P04350+Q3ZCM7+P07437+P68363+Q9BQE3+Q6PEY2+Q13885+Q9BVA1+Q9BUF5). Kind of test: Induction of microtubule depolymerization in human MCF7 cells at 10 uM measured every 5 mins for 60 mins by spectrophotometric method. Type of test: cell-based. The procedure, abridged:
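Purified tubulin at 2 mg/mL in PEM buffer preincubated on ice with compound or DMSO. PEG added to a final 3 mg/mL, then polymerization followed at 37 °C by absorbance at 350 nm every 5 min for 60 min.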

In test [4] the test system is MCF7. Put plainly: Antitumor activity against human MCF7 cells xenografted in BALB/c nude mouse assessed as decrease in tumor weight at 10 mg/kg, iv administered every 2 days for 21 days and measured every 2 days. The arrangement: scale not given: the % may be the effect or the level left. The settings on record: time 21 day. The format is functional. In short, it runs like this:
as §2

Broadly, the pIC50 is −log10 of the IC50, conventionally taken in molar units. In the case of `Cc1nc(N(C)c2cnc3c(ccn3C)c2)c2ccccc2n1`, the pIC50 in the test on L02 is 8.14; in test [1], 8.68; in the test on MCF-10A it was 7.80; in the test with MCF7 [2] it was 8.68.

Take `Cc1cc(N(C)c2ccc3c(c2)OCO3)c2ccccc2n1`: the pIC50 in the test with L02 was 5.60; in test [1], 7.34; with MCF-10A, 6.90; in the test with MCF7 [2], 7.27.

On to `COc1ccc(/C=C\c2cc(OC)c(OC)c(OC)c2)cc1O` [COMBRETASTATIN A4], for which the figures for the pIC50 with L02, with MCF-10A and with MCF7 [2] were 7.99, 7.00 and 8.32, respectively. The Activity with MCF7 [3] is 37.5%. Also, the result on Tubulin (Homo sapiens) was Active.

`Cc1cc(N(C)c2ccc(C(F)(F)F)cc2)c2ccccc2n1`: the pIC50 is 5.42 in the test on L02, 6.07 in test [1], below 6.00 with MCF-10A and below 6.00 in the test with MCF7 [2].

In the case of `Cc1cc(N(C)c2cnc3c(ccn3C)c2)c2ccccc2n1`, the pIC50 in the test on L02 is 8.00; in test [1] it was 8.21; in the test on MCF-10A, 7.62; with MCF7 [2] it was 8.35.

Take `CCN(CC)c1ccc(N(C)c2cc(C)nc3ccccc23)cc1`: the pIC50 in the test with L02 is 7.51; in test [1], 6.57; in the test with MCF-10A, 7.92; with MCF7 [2], 7.60.

`Cc1cc(N(C)c2ccc3c(c2)cc(C)n3C)c2ccccc2n1`: the pIC50 with L02 is 8.14; in test [1] it was 8.66; with MCF-10A it was 8.00; in the test with MCF7 [2] it was 8.62.

For `Cc1ccc(N(C)c2cc(C)nc3ccccc23)cc1`, the pIC50 in the test on L02 was 5.82; in test [1], 7.27; in the test on MCF-10A, 6.74; in the test with MCF7 [2], 6.99.

Take `Cc1cc(N(C)c2ccc(-c3ccccc3)cc2)c2ccccc2n1`: the pIC50 in the test on L02 was 5.46; in test [1], 6.09; in the test on MCF-10A, below 6.00; with MCF7 [2], below 6.00.

Consider `Cc1cc(N(C)c2ccc(N(C)C)cc2)c2ccccc2n1`, for which the pIC50 in the test on L02 is 6.64; in test [1] it was 7.48; in the test on MCF-10A it was 7.31; with MCF7 [2], 6.03.

Take `COc1ccc(N(C)c2cc(C)nc3ccccc23)cc1OC`: the pIC50 is 5.66 in the test on L02, 7.54 in test [1], 6.33 in the test on MCF-10A and 7.01 in the test with MCF7 [2].

Regarding `COc1cc(N(C)c2cc(C)nc3ccccc23)cc(OC)c1OC`, the pIC50 was 5.38 in the test with L02, 6.04 in test [1], below 6.00 in the test with MCF-10A and below 6.00 with MCF7 [2].

With `CC(=O)O[C@H]1C(=O)[C@@]2(C)[C@H]([C@H](OC(=O)c3ccccc3)[C@]3(O)C[C@H](OC(=O)[C@H](O)[C@@H](NC(=O)c4ccccc4)c4ccccc4)C(C)=C1C3(C)C)[C@]1(OC(C)=O)CO[C@@H]1C[C@@H]2O` [PACLITAXEL], the result at Tubulin (Homo sapiens) was inactive. Also, the Activity in the test on MCF7 [4] came out at 84.2%.

Source of the values: ChEMBL document CHEMBL5030534, “Discovery of Novel Anti-Breast-Cancer Inhibitors by Synergistically Antagonizing Microtubule Polymerization and Aryl Hydrocarbon Receptor Expression” (J Med Chem, 2021).
